From ChEMBL document CHEMBL4513216, “Probing the Open Global Health Chemical Diversity Library for Multistage-Active Starting Points for Next-Generation Antimalarials” (ACS Infect Dis, 2020)

Experiment: Toxicity liver stage against HepG2, at 10uM
Assay type: cell-based
Set-up: test concentration 10 uM, cell line HepG2-A16-CD81EGFP
Settings: human, HepG2-A16-CD81EGFP cells; read-out: INHIBITION
Summary of the method: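 Uninfected HepG2-A16-CD81EGFP cells, 3 × 10^3 per well, 1536-well, plated on prespotted compound at 10 μM final, parasite-free screening media added to match infected plates; puromycin 10 μM positive, DMSO 0.5% negative; run in parallel with 48 h PbLuc assay at 37 °C, 5% CO2; viability by CellTiter-Glo luminescence, normalized to controls.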

N#Cc1ccccc1NC(=O)c1ccc2c(c1)OCO2
cytotoxicity at 10 µM: -10.4%

c1cc(-c2c[nH]c([C@@H]3COCCN3Cc3csnn3)n2)ccn1
cytotoxicity at 10 µM: 3.07%

CCNC(=O)NC[C@@H]1C=C(C)[C@H](CC(=O)NCCN(C)C)C[C@H]1C(C)C
cytotoxicity at 10 µM: 2.43%

CC(=O)c1cccc(S(=O)(=O)NCC(C)(O)c2cccs2)c1 (centres undefined)
cytotoxicity at 10 µM: -17%

O=S(=O)(C1CC1)N1CCO[C@@H]2CN(Cc3ccco3)C[C@@H]2C1
cytotoxicity at 10 µM: -140%

CN(C)C(=O)CN1CCO[C@H]2CN(c3ccccn3)C[C@H]21
cytotoxicity at 10 µM: 8.16%

CCN1C(=O)CC(c2cnn(C)c2)C12CCN(C(=O)c1ccc[nH]1)CC2 (centres undefined)
cytotoxicity at 10 µM: 8.82%

Cc1ccc(CN2CCC3(CCN(Cc4ccncc4)CC3)CC2)cc1
cytotoxicity at 10 µM: 8.4%

O=C(c1ccncc1)N1CCCn2nnc(Cn3cccn3)c2C1
cytotoxicity at 10 µM: 6.01%

COCc1ncn2c1CN(C(=O)c1cnc3ccccc3c1)CC2
cytotoxicity at 10 µM: -2.39%

CO[C@@H]1CC[C@H]2[C@H]1OCCN2C(=O)C1CCOCC1
cytotoxicity at 10 µM: 3.33%

O=C(COc1coc(CN2CCSCC2)cc1=O)c1ccccc1
cytotoxicity at 10 µM: 9.21%

CCn1c(=O)c2sccc2n(CC(=O)Nc2cccc(Cl)c2)c1=O
cytotoxicity at 10 µM: 0.115%

O=c1[nH]nc2c(N3CCC(NC4CCOCC4)CC3)nccn12
cytotoxicity at 10 µM: 7.19%

Cn1c(=O)c2c(n3ncnc13)NC(=O)CC2c1cccc(Br)c1 (centres undefined)
cytotoxicity at 10 µM: 7.83%

O=C(c1n[nH]cc1Br)N1CCOCC1
cytotoxicity at 10 µM: 5.31%

Cc1nc(N2CCN(C(=O)c3ccncc3)CC2)c2c(n1)c(C)nn2C
cytotoxicity at 10 µM: 10.3%

CC(NC(=O)c1ccc(F)cc1F)c1cnn(C)c1 (centres undefined)
cytotoxicity at 10 µM: 3.68%

Cc1noc2nc(C3CC3)c(Cl)c(C(=O)O)c12
cytotoxicity at 10 µM: -1.25%

CCn1c(NCc2ccccc2)nc2c(C)nn(C)c2c1=O
cytotoxicity at 10 µM: 10.6%

Cc1cccc(CNc2n[nH]c(C)n2)c1
cytotoxicity at 10 µM: -4.09%

CN1CCN(c2nsc(-c3ccccc3)c2C#N)CC1
cytotoxicity at 10 µM: 1.28%

CSCc1cccc(S(=O)(=O)N2CCCC2)c1
cytotoxicity at 10 µM: 8.49%

Cn1nccc1CNC(=O)C1CCCCC1
cytotoxicity at 10 µM: 7.89%

COc1c(Br)c(C(=O)NC2CC2)nn1C
cytotoxicity at 10 µM: 3.18%

O=S1(=O)NC(c2ccnc(N3CCCC3)n2)=Nc2ccccc21
cytotoxicity at 10 µM: 12.8%

c1cnc(CC2CCN(c3cnccn3)CC2)cn1
cytotoxicity at 10 µM: 4.44%

CN(CCOc1ccccc1F)C1CCOC1=O (centres undefined)
cytotoxicity at 10 µM: -147%

CCn1ccnc1CN1CCN(C(C)C)CC1C (centres undefined)
cytotoxicity at 10 µM: -6.58%

CC(C)Oc1ccccc1CNC(=O)N(C)C(C)CS(C)(=O)=O (centres undefined)
cytotoxicity at 10 µM: -48.4%

O=C(NCC1CCOC1)c1cc(-c2ccccc2Cl)[nH]n1 (centres undefined)
cytotoxicity at 10 µM: -3.11%

Cc1ccc(C(=O)N2CCOCC2)cc1NCc1ccsc1
cytotoxicity at 10 µM: -6.96%

CCn1nc2c(cc1=O)CN(CCCOc1ccc(C#N)cc1)CC2
cytotoxicity at 10 µM: 14%

CN(C1CCN(c2ccccn2)CC1)S(=O)(=O)c1cccs1
cytotoxicity at 10 µM: 13.3%

CCC(C)(C)NC(=O)Cn1cc(C(N)=O)c(-c2ccccc2)n1
cytotoxicity at 10 µM: -6.84%

COc1ccc(C)cc1CN(Cc1nc(C)c(C)o1)C1CCN(C)C1 (centres undefined)
cytotoxicity at 10 µM: -3.41%

CC(C)CC(NC(=O)c1ccn(C)c(=O)c1)c1cccs1 (centres undefined)
cytotoxicity at 10 µM: 1.67%

Cc1cccc(C2(O)CCN(C(=O)c3ccc(N(C)C)cc3)CC2)c1C
cytotoxicity at 10 µM: -2.96%

C=C(C)CN(CC)Cc1nc(C)no1
cytotoxicity at 10 µM: -15.8%

CC(C)N(CCS(C)(=O)=O)Cc1csc(-c2ccccc2F)n1
cytotoxicity at 10 µM: -49.3%

Cc1cc(CNC(=O)Nc2cc(F)cc(N3CCCC3)c2)no1
cytotoxicity at 10 µM: -17.7%

CN(CC(F)(F)F)C(=O)C1CSCN1C(=O)OC(C)(C)C (centres undefined)
cytotoxicity at 10 µM: -0.265%

CNC(=O)[C@H]1C[C@@H]2CN(C(=O)c3ccncc3F)C[C@@H]2N1C
cytotoxicity at 10 µM: -111%

Cc1csc(CN2C[C@@H]3CN(S(C)(=O)=O)CCO[C@@H]3C2)n1
cytotoxicity at 10 µM: -98.3%

O=C(c1ccnnc1)N1CCC2(CC1)CN(c1ccccn1)CCO2
cytotoxicity at 10 µM: -81.5%

CN(C)C(=O)N1C[C@H]2CN(Cc3cccc(F)c3)C(=O)[C@H]2C1
cytotoxicity at 10 µM: 4.61%

O=C1NCCN(CC2CC2)C12CCN(Cc1ccc3c(c1)OCO3)CC2
cytotoxicity at 10 µM: -1.06%

Cc1nn(C)c2nc(N(Cc3nccs3)C3CC3)sc12
cytotoxicity at 10 µM: -45.9%

CCN1CCN(C(=O)c2ccc3c(c2)CCCN3)[C@H]2CS(=O)(=O)C[C@H]21
cytotoxicity at 10 µM: -57.8%

CCN1CC2(CCC1=O)CCN(Cc1cccc(C#N)c1)CC2
cytotoxicity at 10 µM: -1.1%

CSCCCNC(=O)C(c1ccccc1C)N(C)C (centres undefined)
cytotoxicity at 10 µM: 4.68%

Cc1cc2cccc(C(=O)N3CCOC(CCN(C)C)C3)c2o1 (centres undefined)
cytotoxicity at 10 µM: 5.91%

COc1ccc(NC(=O)N2CCCC(CO)C2)c(C)c1 (centres undefined)
cytotoxicity at 10 µM: -8.33%

CN1CC2(CCN(Cc3cc(Cl)ccc3OCC(=O)O)CC2)OC1=O
cytotoxicity at 10 µM: 1.6%

CCN(C)C(=O)Cn1c(-c2ccco2)nn(-c2ccccc2OC)c1=O
cytotoxicity at 10 µM: 0.832%

CC(C)CN1CCn2nc(CNc3ncnc4[nH]cnc34)cc2C1
cytotoxicity at 10 µM: 6.88%

Cc1cccc(=O)n1CCC(=O)N(C)Cc1cccc2ncccc12
cytotoxicity at 10 µM: 0.66%

CCn1cc(C(=O)NCc2cccnc2N(C)Cc2ccccc2)cn1
cytotoxicity at 10 µM: 1.18%

COc1cccc(Cn2ncnc2CNC(C)=O)c1
cytotoxicity at 10 µM: 0.15%

CC(C)[C@@H]1CN(CCOc2ccccc2)C[C@H]1NS(=O)(=O)N(C)C
cytotoxicity at 10 µM: -43%

COc1ccc(Cc2ncc3c(n2)CN(C(=O)CCO)C3)cc1
cytotoxicity at 10 µM: 2.37%

C=C(C)CNc1ccc(C(=O)N(CC)Cc2nccn2C)cn1
cytotoxicity at 10 µM: -9.36%

Cc1cc(C)nc(N2CC[C@@]3(O)CCN(S(=O)(=O)N(C)C)C[C@H]3C2)n1
cytotoxicity at 10 µM: 3.5%

CCC(C(=O)N1CCN(C(=O)N2CCOCC2)CC1)n1cccn1 (centres undefined)
cytotoxicity at 10 µM: 2.35%

CC(=O)c1cnc(NCCN2CCCC2)nc1C
cytotoxicity at 10 µM: -3.73%

O=C1NCC(c2ccc(Cl)cc2)Cc2[nH]c(CCN3CCOCC3)nc21 (centres undefined)
cytotoxicity at 10 µM: -5.68%

CC(C)CN1CCc2[nH]cnc2C12CCN(C(=O)c1ccc[nH]1)CC2
cytotoxicity at 10 µM: 14.7%

CCCN(CCO)C(=O)c1cc(COc2ccc3c(c2)CCCC3)on1
cytotoxicity at 10 µM: -159%

O=C1O[C@@H]2CN(C3CCOCC3)C[C@@H]2N1CCCc1ccc(F)cc1
cytotoxicity at 10 µM: 5.77%

CC(C)CNC(=O)CN1CCCC(c2ccc(C(=O)O)cc2)C1 (centres undefined)
cytotoxicity at 10 µM: -6.49%

CCn1c(C2CCN(C(=O)c3ccc4cc[nH]c4c3)CC2)n[nH]c1=O
cytotoxicity at 10 µM: -18.5%

CN1N=C(C(=O)N2CCCC(CCc3cccc(F)c3)C2)CCC1=O (centres undefined)
cytotoxicity at 10 µM: -3.42%

COc1ccc(C(=O)N2CCC3(CCC(=O)N(C(C)C)C3)CC2)cc1C
cytotoxicity at 10 µM: -3.47%

CCN1CCC[C@@H]1CNC(=O)c1cc(COc2ccccc2)[nH]n1
cytotoxicity at 10 µM: 0.635%

O=C(CO)N1CCCC2(CCC(=O)N(CC3CC3)C2)C1 (centres undefined)
cytotoxicity at 10 µM: 5.75%

Cc1ccc(C)c2c(O)cc(CNCCNC(=O)C(C)C)nc12
cytotoxicity at 10 µM: -8.14%

Cc1nn(CCNC(C)Cn2ccnc2)c(C)c1Cl (centres undefined)
cytotoxicity at 10 µM: -5.19%

COc1cccc(C(C(=O)O)N2CCCN(C3CCCC3)CC2)c1OC (centres undefined)
cytotoxicity at 10 µM: -11.3%

CCNc1ncc(C(=O)NC(c2ccccc2)c2ccco2)cn1 (centres undefined)
cytotoxicity at 10 µM: 5.94%

CC(C)CN1CCc2[nH]cnc2C12CCN(C(=O)c1cncn1C)CC2
cytotoxicity at 10 µM: -8.1%

Cc1cc(=O)[nH]c(=O)n1-c1ccccc1Br
cytotoxicity at 10 µM: 7.89%

Cn1c(N2CCOCC2)nc2cc(C(=O)N[C@@H]3CC[C@@H](N)C3)ccc21
cytotoxicity at 10 µM: -1.07%

CCN1CCN(C2CCN(CCOc3ccc(F)cc3)CC2)C1=O
cytotoxicity at 10 µM: -5.38%

O=C(Cc1cccc(F)c1)NCCNCc1cccnc1
cytotoxicity at 10 µM: -1.56%

CC(=O)NC(C)C(=O)NCc1ccc(N2CCNC(=O)C2)cc1 (centres undefined)
cytotoxicity at 10 µM: 2.03%

CC(C)(C)N1CCN(C(=O)Nc2cc(C(F)(F)F)c[nH]c2=O)CC1
cytotoxicity at 10 µM: 5.08%

Cc1nnc(NC(=O)NCc2ccc(N3CCC(C)CC3)nc2)s1
cytotoxicity at 10 µM: -1.36%

CC(C)c1nccn1C1CCCN(C(=O)CCc2cnn(C)c2)C1 (centres undefined)
cytotoxicity at 10 µM: -1.58%

O=C(CN1CCc2cncnc2C1)NCCOc1cccc(Cl)c1
cytotoxicity at 10 µM: -6.88%

c1ccc(-n2nnnc2CNCC2CCCN2c2cccnn2)cc1 (centres undefined)
cytotoxicity at 10 µM: -4.14%

Cn1c(CN2CCCC(Cn3cncn3)C2)nc2ccccc21 (centres undefined)
cytotoxicity at 10 µM: -6.78%

Cc1nc2cc(C(=O)N3CCCC(n4ccnc4)C3)ccc2n1C (centres undefined)
cytotoxicity at 10 µM: -8.44%

Cc1cnn(C2CCCN(C(=O)c3ccc(-n4ccnc4)cc3)C2)c1 (centres undefined)
cytotoxicity at 10 µM: -1.14%

CCc1nc(CN2CCCC(Cn3nc(C)nc3C)C2)no1 (centres undefined)
cytotoxicity at 10 µM: -2.68%

CC(=O)NCC1CCN(c2cc(C)nc(-c3ccncc3)n2)CC1
cytotoxicity at 10 µM: -1.36%

Cc1cnc(CN2CCC(N(C)Cc3noc(C4CC4)n3)C2)o1 (centres undefined)
cytotoxicity at 10 µM: -12.6%

CS(=O)(=O)N1CCC(NC(=O)COc2ccc3ccccc3c2)CC1
cytotoxicity at 10 µM: -5.56%

CCNC(=O)NC(=O)CN(CC(C)O)c1ccccc1 (centres undefined)
cytotoxicity at 10 µM: 1.32%

CCc1[nH]ncc1C(=O)N1CCCC(n2nc(C)nc2C)C1 (centres undefined)
cytotoxicity at 10 µM: -6.02%

O=C(Cn1nc(-c2ccc(F)cc2)oc1=O)Nc1ccccc1
cytotoxicity at 10 µM: 0.967%

CC(C)c1cc(NC(=O)CN2CCc3cncnc3C2)on1
cytotoxicity at 10 µM: -8.83%

c1csc(CN2CCc3ncnc(C4CCOC4)c3CC2)c1 (centres undefined)
cytotoxicity at 10 µM: 8.01%

O=C(c1cnccn1)N1C[C@@H](OCc2ccncc2)[C@@H]2OCCC[C@@H]21
cytotoxicity at 10 µM: -2.91%

O=C1CCCN1Cc1nnc2n1CCN(Cc1ccoc1)CC2
cytotoxicity at 10 µM: 2.72%

c1cncc(CN2CC[C@H]3O[C@@H](COCC4CCOCC4)CC[C@H]32)c1
cytotoxicity at 10 µM: -73.5%

CN(C)CCN1CCC2(CCCN(Cc3cccn3C)C2)C1=O (centres undefined)
cytotoxicity at 10 µM: -114%

Cc1cccc(CN2CC[C@@H]3[C@@H]2CCN3Cc2cccs2)n1
cytotoxicity at 10 µM: -117%

c1cncc(-c2nnn3c2COCC(CNC2CCOCC2)C3)c1 (centres undefined)
cytotoxicity at 10 µM: -77%

CN(C)C(=O)[C@H]1C[C@H]2CN(S(=O)(=O)c3ccccc3)C[C@@H]1O2
cytotoxicity at 10 µM: -83.1%
